Data on 24 molecules can be found in ChEMBL document CHEMBL4304770, “Discovery of Irreversible Inhibitors Targeting Histone Methyltransferase, SMYD3” (ACS Med Chem Lett, 2019).

For orientation: IC50 means the concentration that inhibits the measured activity by half. For orientation: Papp B→A means the apparent permeability from the basolateral to the apical side of a cell layer. For orientation: Papp A→B means the apparent permeability from the apical to the basolateral side of a cell layer. A word on the GI50: it is the concentration giving 50% growth inhibition. What is called inhibition is the drop in the measured response relative to a control, in per cent. By half-life is commonly meant the time in which the quantity being followed falls by half.

Data set [1] concerns the target T1, Histone-lysine N-methyltransferase SMYD3 (Homo sapiens, UniProt Q9H7B4).
T1 sequence (Q9H7B4 whole entry): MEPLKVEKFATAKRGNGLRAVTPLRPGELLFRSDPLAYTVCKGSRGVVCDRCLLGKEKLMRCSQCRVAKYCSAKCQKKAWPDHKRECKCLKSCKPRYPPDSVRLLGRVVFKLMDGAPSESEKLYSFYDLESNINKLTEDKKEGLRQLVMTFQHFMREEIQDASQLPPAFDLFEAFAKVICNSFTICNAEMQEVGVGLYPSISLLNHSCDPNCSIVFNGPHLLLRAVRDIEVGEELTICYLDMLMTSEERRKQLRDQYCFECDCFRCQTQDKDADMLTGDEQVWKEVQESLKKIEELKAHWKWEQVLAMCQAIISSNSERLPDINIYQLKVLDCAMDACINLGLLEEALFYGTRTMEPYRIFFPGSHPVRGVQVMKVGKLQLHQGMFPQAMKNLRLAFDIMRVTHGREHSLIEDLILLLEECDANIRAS
Description: Inhibition of SMYD3 (unknown origin) using MAP3K2 peptide as substrate pretreated for 30 mins followed by substrate addition and measured after 30 mins by MTase Glo reagent based luminescence assay. The essentials:
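SMYD3 IC50 values taken as mean of duplicate experiments.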

Data set [2] can be described thus: Apparent permeability across basolateral to apical side in human Caco2 cells by LC-MS/MS analysis. Format: ADME, cell-based. To be noted: Caco-2.
Data set [3] in a line: Apparent permeability across apical to basolateral side in human Caco2 cells by LC-MS/MS analysis. Format: ADME, cell-based. To be noted: Caco-2. For orientation: Caco-2 cells form a polarised layer with tight junctions and transporters.
The target of data set [4] is T2, Histone-lysine N-methyltransferase SMYD3 (Homo sapiens) (UniProt Q9H7B4).
T2 sequence (whole entry): T1 sequence (Q9H7B4 whole entry)
Description: Inhibition of SMYD3 in human HepG2 cells assessed as inhibition of cell proliferation incubated for 3 days by CellTiter-Glo luminescent assay. In kind it is cell-based. A general note: ATP-based viability assays read luminescence as a measure of living cells.

The target of data set [5] is T2, Histone-lysine N-methyltransferase SMYD3 (Homo sapiens). Nature of the data set: Inhibition of SMYD3 in human HepG2 cells assessed as inhibition of anchorage-independent colony formation in 3D culture cells incubated for 1 to 2 weeks by thiazolyl blue tetrazolium bromide based. Format: cell-based.
A short description of data set [6]: Apparent intrinsic clearance in human liver microsomes measured upto 60 mins by LC-MS/MS analysis. Format: ADME, Microsome. To be noted: 1 h.
Data set [7] has as its target T2, Histone-lysine N-methyltransferase SMYD3 (Homo sapiens). Nature of the data set: Inhibition of SMYD3 in human HepG2 cells assessed as decrease in MAP3K2 methylation at 20 uM incubated for 24 hrs by cIEF based immunoassay relative to control. In kind it is cell-based. The essentials: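 HepG2 cells exposed to 20 μM for 24 h, DMSO control. MAP3K2-me2/me3 quantified by capillary isoelectric focusing in a nanofluidic proteomic immunoassay. Levels expressed relative to DMSO-treated cells.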

Data set [8] in a line: Metabolic stability in human liver microsomes assessed as half life preincubated for 5 mins followed by NADPH addition measured upto 60 mins by LC-MS/MS analysis. In kind it is ADME, Microsome.
The nature of data set [9]: Metabolic stability in mouse liver microsomes assessed as half life preincubated for 5 mins followed by NADPH addition measured upto 60 mins by LC-MS/MS analysis. In kind it is ADME, Microsome. In general terms: Liver microsomes are a subcellular fraction often used to study metabolism.
Data set [10] can be described thus: Apparent intrinsic clearance in mouse liver microsomes measured upto 60 mins by LC-MS/MS analysis. Format: ADME, Microsome. To be noted: 1 h.
For data set [11], the target named is T2, Histone-lysine N-methyltransferase SMYD3 (Homo sapiens). Description: Irreversible inhibition of SMYD3 (unknown origin) using MAP3K2 peptide as substrate assessed as Kinact pretreated for 5 mins followed by substrate addition and measured after 60 mins by MTase Glo reagent based luminescence assay.
Data set [12] concerns the target T1, Histone-lysine N-methyltransferase SMYD3. Description: Irreversible inhibition of SMYD3 (unknown origin) using MAP3K2 peptide as substrate pretreated for 5 mins followed by substrate addition and measured after 60 mins by MTase Glo reagent based luminescence assay.
The target of data set [13] is T2, Histone-lysine N-methyltransferase SMYD3 (Homo sapiens). Description: Irreversible inhibition of SMYD3 (unknown origin) using MAP3K2 peptide as substrate assessed as kinact/Ki ratio pretreated for 5 mins followed by substrate addition and measured after 60 mins by MTase Glo reagent based luminescence assay.
Data set [14] in a line: GSH reactivity in pH 7.4 phosphate buffer assessed as pseudo first -order rate constant at 0.25 mM in presence of glutathione by HPLC-MS analysis. Format: physicochemical. To be noted: pH 7.4, 250 µM.
Data set [15] deals with HepG2. Description: Downregulation of SMYD3 in human HepG2 cells at 5 to 20 uM incubated for 24 hrs by Western blot analysis. In kind it is functional. The procedure, abridged: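 SMYD3 protein in HepG2 cells probed by Western blot after exposure at 5 and 20 μM, with DMSO control for comparison.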

The source made the active and inactive calls. No cut-off for these calls is given here.

As to `CCCOC(=O)N1CCN(C(=O)c2ccc3c(Cl)c4c(nc3c2)CCCC4)[C@H](C)C1`, in data set [1], the IC50 was found to be 0.25 µM.
For `CCCOC(=O)N1CCN(C(=O)c2ccc3c(Cl)c4c(nc3c2)CC(CN)CC4)CC1` (stereo not drawn), in [2], the Papp B→A worked out at 16.2 ×10⁻⁶ cm/s. Moreover, in data set [3], the Papp A→B is 4.43 ×10⁻⁶ cm/s.
As for `CCCOC(=O)N1CCN(C(=O)c2ccc3c(Cl)cc(-c4ccccc4)nc3c2)C[C@H]1C`, the results for the GI50 in data set [4] and in data set [5] were 24.4 µM and 0.79 µM, respectively. The IC50 in data set [1] was determined as 0.17 µM. Also, the “CLH(app)” value was determined as 43 uL/min/mL in data set [6] and 58 uL/min/mL in data set [10]. Further, the inhibition in data set [7] was 55%. Also, the half-life in data set [8] stood at 21 min; in data set [9], 16 min.
As to `CCOC(=O)N1CCN(C(=O)c2ccc3c(Cl)c4c(nc3c2)CCC4)CC1`, the IC50 in data set [1] came to 30.5 µM.
As to `CCCOC(=O)N1CCN(C(=O)c2ccc3c(Cl)cc(-c4ccc(C(=O)NC)cc4)nc3c2)CC1`, the GI50 in data set [4] was greater than 100 µM. The Kinact in data set [11] turned out to be 0.127 min⁻¹. Further, the results for the “CLH(app)” value in data set [6] and in [10] were 53 uL/min/mL and 20 uL/min/mL, respectively. Also, in data set [12], the Ki is 3.06 µM. Moreover, the Ratio in [13] came to 692 M⁻¹ s⁻¹. Besides, the half-life in data set [8] worked out at 17 min; in data set [9], 46 min.
In the case of `CCCOC(=O)N1CCN(C(=O)c2ccc3c(Cl)c4c(nc3c2)CCCC4)[C@@H](C)C1`, in data set [1], the IC50 was found to be 0.14 µM.
Regarding `CCCOC(=O)N1CCN(C(=O)c2ccc3c(Cl)c4c(nc3c2)CCCC4)CC1`, the IC50 in data set [1] amounted to 0.37 µM.
Turning to `CCCOC(=O)N1CCN(C(=O)c2ccc3ccc(-c4ccccc4)nc3c2)C[C@H]1C`, the values for the GI50 in [4] and in data set [5] were 60.8 µM and greater than 10 µM, respectively. In addition, the IC50 in data set [1] was greater than 250 µM. Also, the inhibition entry in data set [7] was “inactive”.
For `NCCCC(=O)N1CCN(C(=O)c2ccc3c(Cl)c4c(nc3c2)CCCC4)CC1`, the IC50 in data set [1] is greater than 750 µM.
Still for that read-out and setting: as for `CCOC(=O)N1CCN(C(=O)c2ccc3c(C)c4c(nc3c2)CCCC4)CC1`, the figure is greater than 750 µM.
Consider `CCCOC(=O)N1CCN(C(=O)c2ccc3c(Cl)c4c(nc3c2)CC(CN)CC4)[C@@H](C)C1` (stereo partly drawn), for which the half-maximal inhibitory concentration (IC50) in data set [1] worked out at 0.067 µM. Besides, the K in [14] amounted to 0.5 ×10⁻³ /min.
Consider `CCCOC(=O)N1CCN(C(=O)c2ccc3c(Cl)cc(-c4ccc(OC)cc4)nc3c2)CC1`, for which, in [4], the GI50 was greater than 100 µM. Moreover, the “CLH(app)” value in data set [6] is 32 uL/min/mL; in [10], 43 uL/min/mL. The half-life in data set [8] was 28 min; in data set [9] it was 22 min.
On to `CCOC(=O)N1CCN(C(=O)c2ccc3cc4c(nc3c2)CCCC4)CC1`, for which the IC50 in data set [1] was greater than 750 µM.
For the molecule `CCCCOC(=O)N1CCN(C(=O)c2ccc3c(Cl)c4c(nc3c2)CCCC4)CC1`, the IC50 in [1] came out at 0.36 µM.
For `CCCOC(=O)N1CCN(C(=O)c2ccc3c(Cl)c4c(nc3c2)CCCC4)C(C)C1` (racemic), the K in data set [14] worked out at 0.8 ×10⁻³ /min.
As for `NCCOC(=O)N1CCN(C(=O)c2ccc3c(Cl)c4c(nc3c2)CCCC4)CC1`, the IC50 in data set [1] is 132 µM.
In the case of `C=CC(=O)Nc1cccc(OC)c1`, the K in data set [14] was 3.4 ×10⁻³ /min.
`CCCOC(=O)N1CCN(C(=O)c2ccc3c(Cl)cc(-c4ccccc4)nc3c2)CC1`: the GI50 in [4] is greater than 100 µM. Besides, the IC50 in [1] was determined as 0.3 µM. For the same molecule, the Kinact in data set [11] came to 0.193 min⁻¹. Besides, the “CLH(app)” value turned out to be 28 uL/min/mL in [6] and 70 uL/min/mL in data set [10]. The Ki in data set [12] came to 3.9 µM. For the same molecule, the Ratio in data set [13] was determined as 833 M⁻¹ s⁻¹. Besides, the figures for the half-life in [8] and in data set [9] were 33 min and 13 min, respectively.
Take `CCCOC(=O)N1CCN(C(=O)c2ccc3c(Cl)ccnc3c2)CC1`: the figures for the “CLH(app)” value in data set [6] and in data set [10] were 23 uL/min/mL and 750 uL/min/mL, respectively. The half-life in data set [8] stood at 40 min; in data set [9] it was 1 min.
As to `CCCOC(=O)N1CCN(C(=O)c2ccc3c(Cl)cc(-c4ccc(C)cc4)nc3c2)CC1`, the IC50 in data set [1] was determined as 0.37 µM. For the same molecule, the “CLH(app)” value was determined as 26 uL/min/mL in data set [6] and 22 uL/min/mL in [10]. For the same molecule, the values for the half-life in [8] and in data set [9] were 36 min and 41 min, respectively.
For `COC(=O)N1CCN(C(=O)c2ccc3c(Cl)c4c(nc3c2)CCCC4)CC1`, in [1], the IC50 amounted to 123 µM.
For the molecule `CCOC(=O)N1CCN(C(=O)c2ccc3c(Cl)c4c(nc3c2)CCCCC4)CC1`, the IC50 in data set [1] stood at 20.4 µM.
As to `CCCOC(=O)N1CCN(C(=O)c2ccc3c(Cl)cc(-c4ccc(C5(N)CC5)cc4)nc3c2)C[C@H]1C`, the GI50 in data set [4] was determined as 17.7 µM; in data set [5], 1.04 µM. The IC50 in [1] came out at 0.0117 µM. In addition, in data set [11], the Kinact worked out at 0.055 min⁻¹. The results for the “CLH(app)” value in data set [6] and in data set [10] were 20 uL/min/mL and 13 uL/min/mL, respectively. Also, the inhibition in [7] turned out to be 66%. For the same molecule, in data set [12], the Ki came to 0.44 µM. The “inhibition (INH)” value in data set [15] was found to be 50%. The Ratio in [13] worked out at 2110 M⁻¹ s⁻¹. Moreover, the half-life is 35 min in data set [8] and 52 min in [9].
On to `CCOC(=O)N1CCN(C(=O)c2ccc3c(Cl)c4c(nc3c2)CCCC4)CC1`, for which, in data set [4], the GI50 was greater than 100 µM. Further, the IC50 in data set [1] came out at 4.78 µM. The “CLH(app)” value in data set [6] came to 107 uL/min/mL; in [10] it was 245 uL/min/mL. Besides, the results for the half-life in data set [8] and in [9] were 9 min and 4 min, respectively.
